6 compounds from ChEMBL document CHEMBL4732018, “Design, synthesis, and biological evaluation of pyrazole-linked aloe emodin derivatives as potential anticancer agents” (RSC Med Chem, 2021) can be followed below.

Activity calls are given as the source filed them. No cut-off for these calls is given here.

For experiment [1], the system named is MDA-MB-231. The experiment in a line: Induction of cell cycle arrest in human MDA-MB-231 cells assessed as accumulation at G2/M phase at 20 uM measured after 24 hrs by PI staining based flow cytometry (reference value: 4.31 %). Format: functional.
Experiment [2] concerns MDA-MB-231. The experiment in a line: Induction of cell cycle arrest in human MDA-MB-231 cells assessed as accumulation at G1/S phase at 5 uM measured after 24 hrs by PI staining based flow cytometry (reference value: 19.33 %). The experiment is classed as functional. In general terms: Flow cytometry measures light scatter and fluorescence of single cells or particles in a stream.

In experiment [3] the test system is B16-F10. Kind of experiment: Anticancer activity against mouse B16-F10 cells assessed as cell growth inhibition measured after 48 hrs by MTT assay. The settings on record: B16-F10, 48 h. The experiment is classed as functional, cell-based. The essentials:
(§1)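 MTT test on ATCC lines grown in RPMI with 10% FBS and antibiotic/antimycotic at 37 °C in 5% CO₂. Cells were seeded at 4 x 10^3/well and treated for 48 h at 2.5, 5, 10 and 20 µM, from DMSO stocks diluted in medium. MTT (10 mg/mL stock) was then added for 3 h and absorbance read at 540 nm. IC50 derived; three independent experiments.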
For orientation: Tetrazolium dyes change colour on reduction, which living cells bring about.

Experiment [4] has as its system MDA-MB-231. Kind of experiment: Induction of apoptosis in human MDA-MB-231 cells assessed as increase in caspase 2 activity at 5 to 20 uM pretreated for 48 hrs followed by VDVAD-pNA substrate addition for 2 hrs by colorimetric analysis. Format: functional, cell-based. The conditions noted are these: dose 5-20 µM, time 50.0 hrs. The essentials: (§2)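 Colorimetric caspase kit. MDA-MB-231 cells were cultured 24 h, then treated at 0, 5, 10 and 20 µM for 48 h. Lysates were mixed with reaction buffer containing 10 mM DTT. pNA substrate was added at 4 mM final (VDVAD for caspase-2, DEVD for caspase-3, VEID for caspase-6) and incubated 2 h at 37 °C. Absorbance read at 405 nm; triplicate, mean ± SD.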

Experiment [5] relates to MDA-MB-231. The experiment in a line: Induction of apoptosis in human MDA-MB-231 cells assessed as late apoptotic cells at 10 uM measured after 24 hrs by Annexin V-FITC/PI staining based flow cytometric analysis. Format: functional.
The subject of experiment [6] is MDA-MB-231. The experiment in a line: Induction of apoptosis in human MDA-MB-231 cells assessed as late apoptotic cells at 20 uM measured after 24 hrs by Annexin V-FITC/PI staining based flow cytometric analysis. The experiment is classed as functional.
Experiment [7] has as its system MDA-MB-231. Kind of experiment: Induction of apoptosis in human MDA-MB-231 cells assessed as increase in caspase 8 activity at 5 to 20 uM pretreated for 48 hrs followed by IETD-pNA substrate addition for 2 hrs by colorimetric analysis. The experiment is classed as functional, cell-based. The conditions noted are these: dose 5-20 µM, time 50.0 hrs.
The subject of experiment [8] is MDA-MB-231. The experiment in a line: Induction of cell cycle arrest in human MDA-MB-231 cells assessed as accumulation at G2/M phase at 10 uM measured after 24 hrs by PI staining based flow cytometry (reference value: 4.31 %). Format: functional.
Experiment [9] has as its system HEK293. Kind of experiment: Cytotoxicity against human HEK293 cells assessed as cell growth inhibition measured after 48 hrs by MTT assay. The experiment is classed as cell-based. The conditions noted are these: HEK293, 48 h. An outline of the steps: as §1
The subject of experiment [10] is MDA-MB-231. The experiment in a line: Induction of apoptosis in human MDA-MB-231 cells assessed as increase in caspase 6 activity at 5 to 20 uM pretreated for 48 hrs followed by VEID-pNA substrate addition for 2 hrs by colorimetric analysis. The experiment is classed as functional, cell-based. The settings on record: dose 5-20 µM, time 50.0 hrs. An outline of the steps:
as §2

In experiment [11] the test system is MDA-MB-231. The experiment in a line: Induction of cell cycle arrest in human MDA-MB-231 cells assessed as accumulation at sub G0 phase at 5 uM measured after 24 hrs by PI staining based flow cytometry (reference value: 1.33 %). The experiment is classed as functional.
Experiment [12] relates to MDA-MB-231. Kind of experiment: Induction of apoptosis in human MDA-MB-231 cells assessed as late apoptotic cells at 5 uM measured after 24 hrs by Annexin V-FITC/PI staining based flow cytometric analysis. Format: functional.
For experiment [13], the system named is MDA-MB-231. The experiment in a line: Induction of cell cycle arrest in human MDA-MB-231 cells assessed as accumulation at G0/G1 phase at 5 uM measured after 24 hrs by PI staining based flow cytometry (reference value: 76.36 %). Format: functional.
Experiment [14] has as its system MDA-MB-231. Kind of experiment: Induction of cell cycle arrest in human MDA-MB-231 cells assessed as accumulation at G0/G1 phase at 10 uM measured after 24 hrs by PI staining based flow cytometry (reference value: 76.36 %). The experiment is classed as functional.
In experiment [15] the test system is MDA-MB-231. Kind of experiment: Induction of apoptosis in human MDA-MB-231 cells assessed as increase in caspase 9 activity at 5 to 20 uM pretreated for 48 hrs followed by LEHD-pNA substrate addition for 2 hrs by colorimetric analysis. The experiment is classed as functional, cell-based. The conditions noted are these: dose 5-20 µM, time 50.0 hrs.
For experiment [16], the system named is MDA-MB-231. Kind of experiment: Induction of apoptosis in human MDA-MB-231 cells assessed as early apoptotic cells at 5 uM measured after 24 hrs by Annexin V-FITC/PI staining based flow cytometric analysis (reference value: 6.73 %). Format: functional.
Experiment [17] concerns MDA-MB-231. Kind of experiment: Induction of cell cycle arrest in human MDA-MB-231 cells assessed as accumulation at G1/S phase at 20 uM measured after 24 hrs by PI staining based flow cytometry (reference value: 19.33 %). The experiment is classed as functional.
Experiment [18] concerns MDA-MB-231. Kind of experiment: Induction of cell cycle arrest in human MDA-MB-231 cells assessed as accumulation at G1/S phase at 10 uM measured after 24 hrs by PI staining based flow cytometry (reference value: 19.33 %). Format: functional.
Experiment [19] relates to MDA-MB-231. Kind of experiment: Anticancer activity against human MDA-MB-231 cells assessed as cell growth inhibition measured after 48 hrs by MTT assay. The experiment is classed as functional, cell-based. The settings on record: MDA-MB-231, 48 h. The essentials: as §1
For experiment [20], the system named is MDA-MB-231. The experiment in a line: Induction of apoptosis in human MDA-MB-231 cells assessed as early apoptotic cells at 10 uM measured after 24 hrs by Annexin V-FITC/PI staining based flow cytometric analysis (reference value: 6.73 %). The experiment is classed as functional.
For experiment [21], the system named is MDA-MB-231. Kind of experiment: Induction of apoptosis in human MDA-MB-231 cells assessed as increase in caspase 3 activity at 5 to 20 uM pretreated for 48 hrs followed by DEVD-pNA substrate addition for 2 hrs by colorimetric analysis. Format: functional, cell-based. The conditions noted are these: dose 5-20 µM, time 50.0 hrs. The essentials: as §2
Experiment [22] deals with HepG2. The experiment in a line: Anticancer activity against human HepG2 cells assessed as cell growth inhibition measured after 48 hrs by MTT assay. The conditions noted are these: HepG2, 48 h. Format: functional, cell-based. The essentials:
as §1

Experiment [23] concerns MDA-MB-231. Kind of experiment: Induction of cell cycle arrest in human MDA-MB-231 cells assessed as accumulation at G2/M phase at 5 uM measured after 24 hrs by PI staining based flow cytometry (reference value: 4.31 %). Format: functional.
Experiment [24] relates to MDA-MB-231. The experiment in a line: Induction of cell cycle arrest in human MDA-MB-231 cells assessed as accumulation at sub G0 phase at 10 uM measured after 24 hrs by PI staining based flow cytometry (reference value: 1.33 %). Format: functional.
Experiment [25] has as its system MDA-MB-231. Kind of experiment: Induction of membrane disintegrity in human MDA-MB-231 cells assessed as increase in LDH release at 2.5 to 20 uM incubated for 48 hrs by LDH leakage assay. Format: functional, cell-based. The conditions noted are these: dose 2.5-20 µM. An outline of the steps: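 Extracellular LDH kit assay. Cells were seeded at 4 x 10^3/well and treated 48 h at various concentrations. 20 µL of culture supernatant was assayed with absorbance at 450 nm. Results are expressed as % LDH leakage relative to untreated control cells; triplicate, mean ± SD.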
For orientation: LDH leaks from cells whose membrane has failed.

Experiment [26] deals with MDA-MB-231. The experiment in a line: Induction of cell cycle arrest in human MDA-MB-231 cells assessed as accumulation at G0/G1 phase at 20 uM measured after 24 hrs by PI staining based flow cytometry (reference value: 76.36 %). The experiment is classed as functional.
In experiment [27] the test system is MDA-MB-231. Kind of experiment: Induction of apoptosis in human MDA-MB-231 cells assessed as early apoptotic cells at 20 uM measured after 24 hrs by Annexin V-FITC/PI staining based flow cytometric analysis (reference value: 6.73 %). Format: functional.
The subject of experiment [28] is MCF7. Kind of experiment: Anticancer activity against human MCF-7 cells assessed as cell growth inhibition measured after 48 hrs by MTT assay. The experiment is classed as functional, cell-based. The settings on record: MCF7, 48 h. An outline of the steps:
as §1

The subject of experiment [29] is MDA-MB-231. The experiment in a line: Induction of cell cycle arrest in human MDA-MB-231 cells assessed as accumulation at sub G0 phase at 20 uM measured after 24 hrs by PI staining based flow cytometry (reference value: 1.33 %). The experiment is classed as functional.

Broadly, the IC50 is the point on the concentration scale where inhibition reaches its midpoint. Regarding `COC(=O)c1c(-c2cc(O)c3c(c2)C(=O)c2cccc(O)c2C3=O)nn(-c2ccc(C(C)C)cc2)c1C(=O)OC`, the Activity in experiment [1] is reported as 0%; in experiment [2], 22.19%; in experiment [5], 14.24%; in experiment [6], 50.45%; in [8], 0.05%; in experiment [11], 5.66%. In addition, the Activity in [12] is 17.43%; in experiment [13] it was 77.2%; in experiment [14], 65.81%; in [16], 20.55%; in experiment [17], 25.8%; in experiment [18], 34.14%. Also, the Activity in experiment [20] amounted to 38.08%; in experiment [23] it was 0.62%; in experiment [24], 10.87%; in experiment [26] it was 74.2%; in [27], 35.34%; in experiment [29], 61.45%. The IC50 in experiment [3] is 6.06 µM; in experiment [9], 21.2 µM; in experiment [19], 1.66 µM; in [22], 3.99 µM; in [28], 2.68 µM. Further, the outcome in [4], in experiment [7], in experiment [10], in experiment [15], in [21] and in experiment [25] was Active.
`COC(=O)c1c(-c2cc(O)c3c(c2)C(=O)c2cccc(O)c2C3=O)nn(-c2ccc(C)cc2)c1C(=O)OC`: the Activity in experiment [1] turned out to be 12.33%; in experiment [2] it was 36.97%; in experiment [5], 38.13%; in experiment [6], 71.81%; in experiment [8], 4.54%; in experiment [11] it was 3.22%. In addition, the Activity came out at 19% in [12]; 57.25% in [13]; 63.3% in experiment [14]; 38.3% in experiment [16]; 17.85% in [17]; 32.1% in [18]. The Activity in experiment [20] is recorded as 16.43%; in experiment [23], 5.77%; in experiment [24], 8.2%; in experiment [26], 69.82%; in experiment [27], 12.47%; in experiment [29] it was 25.8%. For the same compound, the IC50 in experiment [3] was found to be 9.57 µM; in experiment [9] it was 30.1 µM; in [19], 1.32 µM; in experiment [22], 5.62 µM; in experiment [28], 0.99 µM. In addition, the outcome in experiment [4], in [7], in [10], in experiment [15], in [21] and in [25] was Active.
In the case of `CCOC(=O)c1c(-c2cc(O)c3c(c2)C(=O)c2cccc(O)c2C3=O)nn(-c2ccccc2)c1C(=O)OCC`, the IC50 was 2.22 µM in experiment [3]; 4.56 µM in [9]; 21.7 µM in experiment [19]; 12.3 µM in experiment [22]; 3.18 µM in experiment [28].
In the case of `O=C1c2cccc(O)c2C(=O)c2c(O)cc(CO)cc21` [ALOE-EMODIN], the IC50 was found to be 3.12 µM in [3]; 1 µM in experiment [9]; 12.2 µM in [19]; 6.13 µM in experiment [22]; 4.14 µM in experiment [28].
Taken in the same sequence, the figures for `COC(=O)c1c(-c2cc(O)c3c(c2)C(=O)c2cccc(O)c2C3=O)nn(-c2ccccc2C)c1C(=O)OC` were 3.34 µM, 5.01 µM, 1.49 µM, 3.46 µM and 4.66 µM.
The corresponding values for `CCOC(=O)c1c(-c2cc(O)c3c(c2)C(=O)c2cccc(O)c2C3=O)nn(-c2ccc(C)c(C)c2)c1C(=O)OCC` are 1.85 µM, 1.03 µM, 0.9 µM, 1 µM and 1.04 µM.
